# Measured values: the M2OR odorant receptor database
# How the values were obtained:
# Settings in all cases: stereoisomer not certain
# [1] = system: OR2C1
# Summary of the method: (§1)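 Each receptor–molecule pair is labelled responsive or non-responsive (inactive) according to whether the original authors judged the measured signal statistically different from baseline. The data were taken from the main text and supplementary material of published papers and checked for typos and inconsistencies. Assay methods differed by source, with transient luciferase assays in mammalian cell lines being common.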
# Target sequence in this assay (as listed by the source): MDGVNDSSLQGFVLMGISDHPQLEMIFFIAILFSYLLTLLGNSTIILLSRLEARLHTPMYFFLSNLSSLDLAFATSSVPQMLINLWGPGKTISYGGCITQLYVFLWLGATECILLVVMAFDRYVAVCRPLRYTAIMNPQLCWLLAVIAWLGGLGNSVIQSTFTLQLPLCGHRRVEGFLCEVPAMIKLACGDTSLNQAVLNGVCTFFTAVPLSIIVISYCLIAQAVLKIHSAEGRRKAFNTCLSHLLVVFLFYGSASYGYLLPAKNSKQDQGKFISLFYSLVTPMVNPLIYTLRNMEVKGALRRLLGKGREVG
# [2] = system: OR2C1; remark: listed apart in the source
# Summary of the method: as §1
# Target sequence in this assay (as listed by the source): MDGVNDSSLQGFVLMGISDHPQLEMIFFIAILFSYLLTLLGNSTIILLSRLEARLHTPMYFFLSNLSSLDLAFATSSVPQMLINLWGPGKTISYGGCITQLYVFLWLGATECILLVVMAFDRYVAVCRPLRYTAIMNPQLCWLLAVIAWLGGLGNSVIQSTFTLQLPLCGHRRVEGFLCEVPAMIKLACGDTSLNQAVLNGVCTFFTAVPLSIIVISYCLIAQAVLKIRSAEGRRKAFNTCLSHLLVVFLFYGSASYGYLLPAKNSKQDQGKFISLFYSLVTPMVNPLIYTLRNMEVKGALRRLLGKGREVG
# [3] = system: OR2C1; remark: listed apart in the source
# Summary of the method: as §1
# Target sequence in this assay (as listed by the source): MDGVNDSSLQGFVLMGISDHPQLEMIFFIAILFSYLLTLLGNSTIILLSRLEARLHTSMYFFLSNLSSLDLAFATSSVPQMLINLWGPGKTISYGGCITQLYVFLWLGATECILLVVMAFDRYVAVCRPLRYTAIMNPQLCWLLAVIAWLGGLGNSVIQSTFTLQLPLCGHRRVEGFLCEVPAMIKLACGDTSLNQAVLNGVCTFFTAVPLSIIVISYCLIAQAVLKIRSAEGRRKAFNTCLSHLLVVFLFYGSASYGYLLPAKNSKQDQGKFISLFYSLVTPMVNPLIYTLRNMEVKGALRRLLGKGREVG
# [4] = system: OR2C1; remark: listed apart in the source
# Summary of the method: as §1
# Target sequence in this assay (as listed by the source): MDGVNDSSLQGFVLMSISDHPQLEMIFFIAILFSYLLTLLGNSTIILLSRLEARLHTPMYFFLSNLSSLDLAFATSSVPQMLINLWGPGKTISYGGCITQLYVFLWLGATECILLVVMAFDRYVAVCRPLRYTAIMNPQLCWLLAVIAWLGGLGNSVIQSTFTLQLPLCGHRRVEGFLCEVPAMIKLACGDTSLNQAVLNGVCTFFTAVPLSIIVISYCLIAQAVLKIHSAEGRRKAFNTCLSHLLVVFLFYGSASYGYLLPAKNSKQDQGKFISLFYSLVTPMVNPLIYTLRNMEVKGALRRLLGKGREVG
# [5] = system: OR2C1; remark: listed apart in the source
# Summary of the method: as §1
# Target sequence in this assay (as listed by the source): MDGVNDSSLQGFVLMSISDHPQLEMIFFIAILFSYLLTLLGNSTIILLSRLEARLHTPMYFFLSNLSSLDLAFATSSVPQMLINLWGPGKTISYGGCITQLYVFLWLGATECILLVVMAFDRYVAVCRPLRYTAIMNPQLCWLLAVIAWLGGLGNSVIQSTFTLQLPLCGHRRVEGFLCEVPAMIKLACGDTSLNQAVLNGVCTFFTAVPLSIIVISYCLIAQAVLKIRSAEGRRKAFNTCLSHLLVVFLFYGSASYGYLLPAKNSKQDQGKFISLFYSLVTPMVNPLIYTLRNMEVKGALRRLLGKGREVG
# [6] = system: OR2C1; remark: listed apart in the source
# Summary of the method: as §1
# Target sequence in this assay (as listed by the source): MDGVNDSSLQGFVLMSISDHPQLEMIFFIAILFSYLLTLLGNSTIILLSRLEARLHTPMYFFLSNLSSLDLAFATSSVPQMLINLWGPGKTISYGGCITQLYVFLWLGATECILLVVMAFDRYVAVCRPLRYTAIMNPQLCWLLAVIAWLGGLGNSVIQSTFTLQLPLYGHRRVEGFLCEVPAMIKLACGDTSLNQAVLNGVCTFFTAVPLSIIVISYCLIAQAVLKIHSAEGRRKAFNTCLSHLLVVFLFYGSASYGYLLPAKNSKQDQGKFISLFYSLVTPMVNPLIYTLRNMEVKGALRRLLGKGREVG
# [7] = system: OR2C3
# Summary of the method: as §1
# Target sequence in this assay (as listed by the source): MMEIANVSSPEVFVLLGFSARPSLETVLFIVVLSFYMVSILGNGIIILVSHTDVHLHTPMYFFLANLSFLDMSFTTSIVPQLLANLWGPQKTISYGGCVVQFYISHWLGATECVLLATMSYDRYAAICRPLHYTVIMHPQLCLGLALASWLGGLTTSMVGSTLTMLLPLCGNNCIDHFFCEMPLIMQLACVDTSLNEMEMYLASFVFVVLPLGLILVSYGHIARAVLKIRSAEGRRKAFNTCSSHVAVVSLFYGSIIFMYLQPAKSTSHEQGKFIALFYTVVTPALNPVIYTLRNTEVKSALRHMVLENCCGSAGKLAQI
# [8] = system: OR2C3; remark: listed apart in the source
# Summary of the method: as §1
# Target sequence in this assay (as listed by the source): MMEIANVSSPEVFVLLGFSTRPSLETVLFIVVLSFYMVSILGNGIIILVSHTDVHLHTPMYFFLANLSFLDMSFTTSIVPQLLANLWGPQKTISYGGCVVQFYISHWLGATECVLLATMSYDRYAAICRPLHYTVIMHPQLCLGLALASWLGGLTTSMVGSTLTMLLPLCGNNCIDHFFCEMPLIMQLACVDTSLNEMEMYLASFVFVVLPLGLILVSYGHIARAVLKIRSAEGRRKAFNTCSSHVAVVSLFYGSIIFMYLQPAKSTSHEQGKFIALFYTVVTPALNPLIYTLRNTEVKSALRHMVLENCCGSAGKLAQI
# [9] = biological target: OR2D2 (Homo sapiens) (UniProt Q9H210)
# Sequence of OR2D2 (Homo sapiens) (Q9H210 whole entry): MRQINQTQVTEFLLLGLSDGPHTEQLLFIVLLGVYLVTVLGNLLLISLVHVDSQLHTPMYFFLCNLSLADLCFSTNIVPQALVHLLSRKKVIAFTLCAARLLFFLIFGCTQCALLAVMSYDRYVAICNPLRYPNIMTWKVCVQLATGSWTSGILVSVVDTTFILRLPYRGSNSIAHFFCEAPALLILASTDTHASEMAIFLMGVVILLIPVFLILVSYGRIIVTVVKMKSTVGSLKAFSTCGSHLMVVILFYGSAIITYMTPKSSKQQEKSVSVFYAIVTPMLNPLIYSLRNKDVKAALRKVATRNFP
# Summary of the method: as §1
# [10] = biological target: OR2C3 (Homo sapiens) (UniProt Q8N628)
# Sequence of OR2C3 (Homo sapiens) (Q8N628 whole entry): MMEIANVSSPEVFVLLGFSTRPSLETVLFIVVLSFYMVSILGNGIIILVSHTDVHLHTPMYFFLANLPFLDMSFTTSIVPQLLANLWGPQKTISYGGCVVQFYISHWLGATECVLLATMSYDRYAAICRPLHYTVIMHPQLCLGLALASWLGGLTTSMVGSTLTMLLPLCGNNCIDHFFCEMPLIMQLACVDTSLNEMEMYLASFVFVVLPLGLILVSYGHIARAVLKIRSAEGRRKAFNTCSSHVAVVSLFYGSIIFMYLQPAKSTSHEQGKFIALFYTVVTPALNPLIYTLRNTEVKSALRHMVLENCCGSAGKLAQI
# Summary of the method: as §1
# 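Also: active if original authors judged signal statistically different from baseline.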
compound,measurement,setting,value
O=CC=Cc1ccccc1,odorant receptor agonist call,[1],inactive
same,odorant receptor agonist call,[2],inactive
same,odorant receptor agonist call,[3],inactive
same,odorant receptor agonist call,[4],inactive
same,odorant receptor agonist call,[5],active
same,odorant receptor agonist call,[6],active
C=CCOC(=O)Cc1ccccc1,odorant receptor agonist call,[2],inactive
same,odorant receptor agonist call,[7],inactive
same,odorant receptor agonist call,[8],inactive
same,odorant receptor agonist call,[9],inactive
Cc1c([N+](=O)[O-])c(C)c([N+](=O)[O-])c(C(C)(C)C)c1[N+](=O)[O-],odorant receptor agonist call,[10],inactive
same,odorant receptor agonist call,[9],inactive
